These results are taken from ChEMBL document CHEMBL4118150, “2-Methylacrylamide as a bioisoster of thiourea group for 1,3-dibenzylthioureido TRPV1 receptor antagonists” (Bioorg Med Chem Lett, 2018).

Experiment [1] addresses T1, Transient receptor potential cation channel subfamily V member 1 (Rattus norvegicus, UniProt O35433). Kind of experiment: Antagonist activity at TRPV1 in neonatal rat DRG neurons assessed as inhibition of capsaicin-induced intracellular calcium after 10 mins in presence of 45Ca2+ by Beckman CP scintillation counting method. The class given is cell-based. In a few lines: (§1)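 45Ca2+ uptake in cultured spinal sensory neurons from neonatal rat. Antagonist mode: derivatives were tested against 0.5 μM capsaicin, and IC50 is the concentration that cuts the capsaicin response by 50%. Agonist mode: EC50 is the concentration giving 50% of the maximal response. Values were estimated from at least 3 replicates at each concentration.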
On the technique in general: A change in cytosolic calcium serves as a functional read-out for many receptors and channels.

The target of experiment [2] is T1, Transient receptor potential cation channel subfamily V member 1. The experiment is described as follows: Agonist activity at TRPV1 in neonatal rat DRG neurons assessed as increase in calcium influx after 10 mins in presence of 45Ca2+ by Beckman CP scintillation counting method. In a few lines: as §1
Experiment [3] concerns the target Transient receptor potential cation channel subfamily V member 1 (Rattus norvegicus) (UniProt O35433). Kind of experiment: Potency index, ratio of IC50 for ATC-120 to IC50 for test compound for antagonist activity at TRPV1 in neonatal rat DRG neurons.

Molecules are shown by their SMILES. pEC50, pIC50: −log10 of the molar value. Where only a bound is given, the exact number is not on record here.

T1 sequence (O35433 whole entry): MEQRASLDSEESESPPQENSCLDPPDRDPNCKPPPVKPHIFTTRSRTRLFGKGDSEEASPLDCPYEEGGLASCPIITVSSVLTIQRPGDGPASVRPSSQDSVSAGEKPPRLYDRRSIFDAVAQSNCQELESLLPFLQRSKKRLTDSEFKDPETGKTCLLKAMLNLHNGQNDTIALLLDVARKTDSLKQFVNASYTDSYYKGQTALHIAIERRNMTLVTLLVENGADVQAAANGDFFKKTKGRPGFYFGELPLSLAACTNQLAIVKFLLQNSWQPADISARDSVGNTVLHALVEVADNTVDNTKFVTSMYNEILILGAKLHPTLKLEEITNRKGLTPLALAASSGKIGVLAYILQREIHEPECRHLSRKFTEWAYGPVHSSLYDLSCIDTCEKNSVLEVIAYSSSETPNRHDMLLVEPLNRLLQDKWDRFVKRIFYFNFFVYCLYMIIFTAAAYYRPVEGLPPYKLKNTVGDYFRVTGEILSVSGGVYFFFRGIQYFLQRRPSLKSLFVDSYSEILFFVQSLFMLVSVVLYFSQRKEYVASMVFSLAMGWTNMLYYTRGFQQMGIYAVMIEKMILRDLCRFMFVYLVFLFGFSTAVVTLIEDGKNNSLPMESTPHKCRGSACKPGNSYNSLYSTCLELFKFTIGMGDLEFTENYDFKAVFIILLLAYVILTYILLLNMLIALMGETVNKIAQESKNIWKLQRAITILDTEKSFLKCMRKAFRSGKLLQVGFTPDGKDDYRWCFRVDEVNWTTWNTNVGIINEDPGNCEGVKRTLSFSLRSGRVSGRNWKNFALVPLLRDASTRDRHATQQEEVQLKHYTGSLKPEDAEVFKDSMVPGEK
Chain of Transient receptor potential cation channel subfamily V member 1 (Rattus norvegicus) (O35433 whole entry): as above

`CC(Cc1ccc(C(C)(C)C)cc1)C(=O)N[C@H](C)c1ccc(NS(C)(=O)=O)cc1` (mixture of isomers): in experiment [1], the pIC50 is 6.57. In addition, the pEC50 in experiment [2] is less than 4.00. As to `C[C@@H](NC(=O)COc1ccc(C(C)(C)C)cc1)c1ccc(NS(C)(=O)=O)c(F)c1`, the pEC50 in experiment [2] was less than 4.00. Still for that read-out and setting: under `C[C@@H](N/C(COc1ccc(C(C)(C)C)cc1)=N/C#N)c1ccc(NS(C)(=O)=O)cc1` stands less than 4.00; under `C/C(=C\c1ccc(C(C)(C)C)cc1)C(=O)N[C@H](C)c1ccc(NS(C)(=O)=O)cc1`, less than 4.00.

In the case of `C[C@@H](NC(=O)NCc1ccc(C(C)(C)C)cc1)c1ccc(NS(C)(=O)=O)cc1`, in experiment [1], the pIC50 was 6.17. Besides, the pEC50 in experiment [2] is less than 4.00. On to `C/C(=C\c1ccc(C(C)(C)C)cc1)C(=O)N[C@H](C)c1ccc(NS(C)(=O)=O)c(F)c1`, for which the pEC50 in experiment [2] is less than 4.00. Regarding `C[C@@H](NC(=S)CCc1ccc(C(C)(C)C)cc1)c1ccc(NS(C)(=O)=O)cc1`, the pIC50 in experiment [1] is 6.52. The pEC50 in experiment [2] was less than 4.00. Turning to `C[C@@H](NC(=O)C#Cc1ccc(C(C)(C)C)cc1)c1ccc(NS(C)(=O)=O)cc1`, the pEC50 in experiment [2] was less than 4.00. Turning to `C[C@@H](NC(=S)COc1ccc(C(C)(C)C)cc1)c1ccc(NS(C)(=O)=O)cc1`, the pEC50 in experiment [2] is less than 4.00.

For the compound `C[C@@H](NC(=S)NCc1ccc(C(C)(C)C)cc1)c1ccc(NS(C)(=O)=O)cc1`, the pEC50 in experiment [2] was less than 4.00.

With `C=Cc1cc([C@@H](C)NC(=O)/C(C)=C/c2ccc(C(C)(C)C)cc2)ccc1NS(C)(=O)=O`, the Ratio IC50 in experiment [3] came to 2. For the same compound, the pEC50 in experiment [2] was less than 4.00. For the compound `C[C@@H](NC(=O)/C=C/c1ccc(C(C)(C)C)cc1)c1ccc(NS(C)(=O)=O)cc1`, the pIC50 in experiment [1] is 6.80. Also, in experiment [2], the pEC50 is less than 4.00. The like results for `C[C@@H](NC(=S)/C=C/c1ccc(C(C)(C)C)cc1)c1ccc(NS(C)(=O)=O)cc1` were, in that order, 5.30 and less than 4.00. Turning to `C[C@@H](NC(=O)CCc1ccc(C(C)(C)C)cc1)c1ccc(NS(C)(=O)=O)cc1`, the pIC50 in experiment [1] is 6.62. In addition, the pEC50 in experiment [2] was less than 4.00. Take `C[C@@H](NC(=O)COc1ccc(C(C)(C)C)cc1)c1ccc(NS(C)(=O)=O)cc1`: the negative-log EC50 (pEC50) in experiment [2] is less than 4.00.

In general, pIC50 refers to −log10 of the IC50, conventionally taken in molar units. In general, pEC50 refers to −log10 of the EC50, conventionally taken in molar units.
